From ChEMBL document CHEMBL1153602, “Photochemical electrocyclisation of 3-vinylindoles to pyrido[2,3-a]-, pyrido[4,3-a]- and thieno[2,3-a]-carbazoles: design, synthesis, DNA binding and antitumor cell cytotoxicity” (2009)
Active and inactive are the calls of the source. No cut-off for these calls is given here.

Assays:
[1] = system: Nucleic Acid; experiment: Binding affinity to pBS 117bp DNA by DnaseI footprinting assay; format: nucleic-acid assay
In short: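 Ligand and fragment were pre-incubated 15 min at 37 °C, then digested with DNase I at 0.001 unit/ml in 20 mM NaCl, 2 mM MgCl2, 2 mM MnCl2, pH 7.3. Products were resolved on a denaturing 8% polyacrylamide/8 M urea gel, with a G-track marker.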

[2] = system: Calf thymus DNA; experiment: Binding affinity to calf thymus DNA assessed as change in melting temperature at a compound to DNA molar ratio of 0.5 by UV-vis spectroscopy; format: nucleic-acid assay; conditions: Bos taurus
In short: (§1)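 UV absorbance of DNA at 260 nm recorded every minute from 20 to 100 °C, ramping 1 °C/min in a thermostated quartz cell. Tm is taken as the midpoint of the hyperchromic transition. ΔTm = Tm(DNA+drug) − Tm(DNA alone). Calf-thymus DNA or poly(dAdT)2 was used at DNA/drug ratios from 0.1 to 1.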

[3] = system: Nucleic Acid; experiment: Binding affinity to poly(dA).poly(dT) duplex DNA assessed as change in thermal melting temperature at compound to DNA ratio of 0.1 by UV-vis spectroscopy; format: nucleic-acid assay
[4] = system: Calf thymus DNA; experiment: Binding affinity to calf thymus DNA assessed as change in melting temperature at a compound to DNA molar ratio of 1 by UV-vis spectroscopy; format: nucleic-acid assay; conditions: Bos taurus; in short: as §1
[5] = system: Nucleic Acid; experiment: Binding affinity to poly(dA).poly(dT) duplex DNA assessed as change in thermal melting temperature at compound to DNA ratio of 0.5 by UV-vis spectroscopy; format: nucleic-acid assay
[6] = system: Nucleic Acid; experiment: Binding affinity to poly(dA).poly(dT) duplex DNA assessed as change in thermal melting temperature at compound to DNA ratio of 0.25 by UV-vis spectroscopy; format: nucleic-acid assay
[7] = system: Nucleic Acid; experiment: Binding affinity to poly(dA).poly(dT) duplex DNA assessed as change in thermal melting temperature at compound to DNA ratio of 1 by UV-vis spectroscopy; format: nucleic-acid assay
[8] = system: Calf thymus DNA; experiment: Binding affinity to calf thymus DNA assessed as change in melting temperature at a compound to DNA molar ratio of 0.1 by UV-vis spectroscopy; format: nucleic-acid assay; conditions: Bos taurus; in short: as §1
[9] = system: Calf thymus DNA; experiment: Binding affinity to calf thymus DNA assessed as change in melting temperature at a compound to DNA molar ratio of 0.25 by UV-vis spectroscopy; format: nucleic-acid assay; conditions: Bos taurus; in short: as §1
[10] = molecular target: T1, DNA topoisomerase 1 (Homo sapiens) (UniProt P11387); experiment: Inhibition of human topoisomerase 1-mediated DNA relaxation assessed as lack of nicking form by agarose gel electrophoresis
T1 sequence (whole entry): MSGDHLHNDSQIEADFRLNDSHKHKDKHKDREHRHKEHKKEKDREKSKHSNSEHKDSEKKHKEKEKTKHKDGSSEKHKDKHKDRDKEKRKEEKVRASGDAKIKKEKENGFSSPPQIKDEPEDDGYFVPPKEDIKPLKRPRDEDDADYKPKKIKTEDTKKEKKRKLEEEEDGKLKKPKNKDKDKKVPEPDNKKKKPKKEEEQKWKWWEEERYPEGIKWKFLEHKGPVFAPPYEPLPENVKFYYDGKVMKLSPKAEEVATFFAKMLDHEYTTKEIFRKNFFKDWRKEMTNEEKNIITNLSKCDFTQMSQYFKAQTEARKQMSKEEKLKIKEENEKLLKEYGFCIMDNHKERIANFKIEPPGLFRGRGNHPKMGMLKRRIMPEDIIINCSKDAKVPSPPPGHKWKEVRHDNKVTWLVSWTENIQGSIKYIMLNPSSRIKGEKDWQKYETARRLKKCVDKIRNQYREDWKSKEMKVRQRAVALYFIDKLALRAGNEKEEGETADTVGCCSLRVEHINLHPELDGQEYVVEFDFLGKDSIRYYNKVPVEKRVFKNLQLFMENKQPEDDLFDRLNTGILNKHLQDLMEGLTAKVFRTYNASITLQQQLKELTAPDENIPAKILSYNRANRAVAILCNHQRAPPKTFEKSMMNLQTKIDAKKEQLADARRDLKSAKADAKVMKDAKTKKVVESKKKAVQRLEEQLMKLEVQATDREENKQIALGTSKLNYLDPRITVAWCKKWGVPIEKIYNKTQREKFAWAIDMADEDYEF
In short: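 Supercoiled pUC19 (130 ng) was pre-incubated with compound at graded concentrations, or 20 or 50 µM in the cleavage assay. Human topoisomerase I (4 units) was then added for 45 min at 37 °C in 50 mM Tris pH 7.8, 50 mM KCl, 10 mM MgCl2, 1 mM DTT, 1 mM EDTA, 1 mM ATP. Camptothecin (20 µM) served as control. Samples ran on 1% agarose for 2 h at 120 V in TBE, with ethidium bromide either post-stained (relaxation) or included in the gel (cleavage).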

[11] = system: CCRF-CEM; experiment: Growth inhibition of human CCRF-CEM cells after 48 hrs by sulforhodamine B protein assay; format: functional
In short: (§2)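 NCI 60-cell-line screen. Dose–response used at least five concentrations in 10-fold dilutions with 48 h continuous drug exposure. Growth was estimated by sulforhodamine B protein staining. GI50 is the molar concentration giving 50% growth inhibition versus control.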

[12] = system: HT-29; experiment: Growth inhibition of human HT-29 cells by MTS assay; format: functional
In short: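 HT-29 cells, 3×10^3 per well, were seeded 24 h before treatment with compound at 1 nM–100 µM, run as 3 series of duplicate or triplicate points. After 72 h at 37 °C, MTS tetrazolium was added for 2 h and absorbance read at 492 nm. GC50 is the concentration halving cell number versus untreated control wells.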

[13] = molecular target: DNA topoisomerase 2-alpha (Homo sapiens) (UniProt P11388); experiment: Inhibition of human topoisomerase 2-mediated DNA relaxation assessed as double stranded break form by agarose gel electrophoresis
Sequence of DNA topoisomerase 2-alpha (Homo sapiens) (P11388 whole entry): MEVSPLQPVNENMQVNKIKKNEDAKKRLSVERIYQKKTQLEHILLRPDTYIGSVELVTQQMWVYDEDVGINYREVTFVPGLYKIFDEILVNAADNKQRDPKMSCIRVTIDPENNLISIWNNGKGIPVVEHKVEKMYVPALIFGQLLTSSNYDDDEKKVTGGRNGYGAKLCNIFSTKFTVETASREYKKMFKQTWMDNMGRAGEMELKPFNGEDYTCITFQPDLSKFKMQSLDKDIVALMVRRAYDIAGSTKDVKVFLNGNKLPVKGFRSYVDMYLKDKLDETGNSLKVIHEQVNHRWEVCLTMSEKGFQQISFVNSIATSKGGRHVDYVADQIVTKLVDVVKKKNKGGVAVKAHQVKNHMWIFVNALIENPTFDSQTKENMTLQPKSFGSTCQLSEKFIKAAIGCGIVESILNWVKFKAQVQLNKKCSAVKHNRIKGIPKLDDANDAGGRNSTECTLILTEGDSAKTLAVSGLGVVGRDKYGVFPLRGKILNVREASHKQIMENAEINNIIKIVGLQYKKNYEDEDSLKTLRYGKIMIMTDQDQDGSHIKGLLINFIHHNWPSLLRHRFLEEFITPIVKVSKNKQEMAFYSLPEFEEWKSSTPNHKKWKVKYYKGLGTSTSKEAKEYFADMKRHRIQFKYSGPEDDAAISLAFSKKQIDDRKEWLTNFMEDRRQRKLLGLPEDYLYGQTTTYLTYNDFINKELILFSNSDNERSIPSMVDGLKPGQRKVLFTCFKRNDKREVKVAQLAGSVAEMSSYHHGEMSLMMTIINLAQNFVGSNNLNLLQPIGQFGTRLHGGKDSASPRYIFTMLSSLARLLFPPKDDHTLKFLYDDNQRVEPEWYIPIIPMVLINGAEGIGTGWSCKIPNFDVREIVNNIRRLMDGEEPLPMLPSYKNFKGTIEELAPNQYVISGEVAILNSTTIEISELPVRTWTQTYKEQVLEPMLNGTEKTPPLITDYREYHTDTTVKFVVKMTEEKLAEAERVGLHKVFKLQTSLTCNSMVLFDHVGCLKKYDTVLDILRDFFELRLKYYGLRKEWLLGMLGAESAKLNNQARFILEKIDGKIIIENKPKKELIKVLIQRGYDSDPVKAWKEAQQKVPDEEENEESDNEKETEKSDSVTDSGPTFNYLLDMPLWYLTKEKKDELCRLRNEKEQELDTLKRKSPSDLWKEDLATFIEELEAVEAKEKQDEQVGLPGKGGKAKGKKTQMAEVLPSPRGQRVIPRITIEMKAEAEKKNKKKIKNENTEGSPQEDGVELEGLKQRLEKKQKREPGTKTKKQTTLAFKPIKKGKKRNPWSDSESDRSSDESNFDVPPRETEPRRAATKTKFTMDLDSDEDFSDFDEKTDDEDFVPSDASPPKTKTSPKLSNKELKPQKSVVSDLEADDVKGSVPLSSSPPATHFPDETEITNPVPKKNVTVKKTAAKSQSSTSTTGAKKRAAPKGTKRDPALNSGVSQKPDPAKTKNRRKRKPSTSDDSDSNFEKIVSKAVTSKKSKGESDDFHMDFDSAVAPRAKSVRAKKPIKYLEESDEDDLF
In short: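 Supercoiled pUC19 (130 ng) with compound at 20 or 50 µM, or etoposide as control, was incubated with human topoisomerase II (4 units) for 45 min at 37 °C in cleavage buffer. The reaction was stopped with 0.25% SDS plus proteinase K for 30 min at 50 °C. DNA forms were separated on 1% agarose containing ethidium bromide in TBE.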

[14] = system: HT-29; experiment: Cell cycle arrest in human HT-29 cells assessed as accumulation at S phase at 25 uM after 24 hrs using PI staining by flow cytometry; format: functional
In short: (§3)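 HT-29 cells, 3×10^5 per sample in exponential growth, were exposed to graded drug concentrations for 24 h. Cells were then trypsinised, fixed in 70% ethanol and stained 30 min in the dark with propidium iodide (50 µg/ml) plus RNase (100 µg/ml). DNA content was measured by flow cytometry, quantifying cell-cycle phases and the sub-G1 fraction.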

[15] = system: Calf thymus DNA; experiment: Binding affinity to calf thymus DNA assessed as enhancement constant by fluorescence spectroscopy; format: nucleic-acid assay; conditions: Bos taurus
In short: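 Drug at a fixed 20 µM in 1 ml BPE buffer in a 10 mm quartz cuvette, titrated with CT-DNA at 10–200 µM base pairs. Excitation was set at each compound's own wavelength (276–319 nm). Constants came from Stern–Volmer plots of F0/F against CT-DNA concentration, with the slope taken as Ksv.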

[16] = system: ACHN; experiment: Growth inhibition of human ACHN cells after 48 hrs by sulforhodamine B protein assay; format: functional; in short: as §2
[17] = system: HT-29; experiment: Cell cycle arrest in human HT-29 cells assessed as reduction of cells in G1 phase after 24 hrs using PI staining by flow cytometry; format: functional, cell-based; in short: as §3
[18] = system: HT-29; experiment: Growth inhibition of human HT-29 cells after 48 hrs by sulforhodamine B protein assay; format: functional; conditions: HT-29, 48 h; in short: as §2
[19] = system: HT-29; experiment: Cell cycle arrest in human HT-29 cells assessed as accumulation at G2/M phase after 24 hrs using PI staining by flow cytometry; format: functional, cell-based; in short: as §3
[20] = system: COLO 205; experiment: Growth inhibition of human COLO205 cells after 48 hrs by sulforhodamine B protein assay; format: functional; conditions: COLO 205, 48 h; in short: as §2
[21] = system: IGROV-1; experiment: Growth inhibition of human IGROV1 cells after 48 hrs by sulforhodamine B protein assay; format: functional; conditions: IGROV-1, 48 h; in short: as §2
[22] = system: UO-31; experiment: Growth inhibition of human UO31 cells after 48 hrs by sulforhodamine B protein assay; format: functional; conditions: UO-31, 48 h; in short: as §2
[23] = system: OVCAR-3; experiment: Growth inhibition of human OVCAR-3 cells after 48 hrs by sulforhodamine B protein assay; format: functional; conditions: OVCAR-3, 48 h; in short: as §2
[24] = system: CAKI-1; experiment: Growth inhibition of human Caki1 cells after 48 hrs by sulforhodamine B protein assay; format: functional; conditions: CAKI-1, 48 h; in short: as §2

Q: With O=C(NCCCN1CCOCC1)c1cc2c3cccc(Cl)c3[nH]c2c2ncccc12 as the compound, how does the Activity [1] read?
A: inactive

Q: What about the ΔTm [2] of the same compound?
A: 0.4 °C

Q: What about the ΔTm [3] of the same compound?
A: 2.1 °C

Q: What about the ΔTm [4] of the same compound?
A: 0.6 °C

Q: What about the ΔTm [5] of the same compound?
A: 5.3 °C

Q: What about the ΔTm [6] of the same compound?
A: 3.9 °C

Q: What about the ΔTm [7] of the same compound?
A: 5.3 °C

Q: What about the ΔTm [8] of the same compound?
A: 0 °C

Q: And the ΔTm [9]?
A: 0.7 °C

Q: Which results are given for CN(C)CCCNC(=O)c1cc2c3ccccc3[nH]c2c2ncccc12?
A: Activity [1]: Active; Activity [10]: Active; GI50 ([11]; read-out: GI50): 4.31 µM; GI50 ([11]; read-out: pGI50 (converted)): 4.27 µM; ΔTm [2]: 4.4 °C; GI50 [12]: 10.1 µM; ΔTm [3]: 2.9 °C; Activity [13]: Active; Activity [14]: 31.7%; ΔTm [4]: 7.3 °C; ΔTm [5]: 11.6 °C; ΔTm [6]: 8.9 °C; ΔTm [7]: 17.5 °C; ΔTm [8]: 0 °C; Activity [15]: 5.94 ×10² /M; GI50 ([16]; read-out: GI50): 5.24 µM; GI50 ([16]; read-out: pGI50 (converted)): 5.25 µM; Activity [17]: Active; GI50 ([18]; read-out: GI50): 10.3 µM; GI50 ([18]; read-out: pGI50 (converted)): 1.02 µM; ΔTm [9]: 4.4 °C; Activity [19]: Active; GI50 ([20]; read-out: GI50): 4.43 µM; GI50 ([20]; read-out: pGI50 (converted)): 4.47 µM

Q: Which results are given for CN(C)CCNC(=O)c1cc2c3ccccc3[nH]c2c2ncccc12?
A: Activity [1]: Active; GI50 ([21]; read-out: GI50): 1140 nM; GI50 ([21]; read-out: pGI50 (converted)): 1100 nM; Activity [10]: Active; GI50 ([22]; read-out: GI50): 2130 nM; GI50 ([22]; read-out: pGI50 (converted)): 2090 nM; ΔTm [2]: 2.9 °C; GI50 ([23]; read-out: GI50): 25.4 nM; GI50 ([23]; read-out: pGI50 (converted)): 25.1 nM; GI50 [12]: 11.5 µM; ΔTm [3]: 2.9 °C; Activity [13]: Active; GI50 ([24]; read-out: GI50): 515 nM; GI50 ([24]; read-out: pGI50 (converted)): 525 nM; Activity [14]: 32.6%; ΔTm [4]: 7.3 °C; ΔTm [5]: 14.5 °C; ΔTm [6]: 11.8 °C; ΔTm [7]: 18.9 °C; ΔTm [8]: 0 °C; Activity [17]: Active; GI50 ([18]; read-out: GI50): 5.27 µM; GI50 ([18]; read-out: pGI50 (converted)): 5.25 µM; ΔTm [9]: 3 °C; Activity [19]: Active

Q: For COc1cc([C@@H]2c3cc4c(cc3[C@@H](O[C@@H]3O[C@@H]5CO[C@@H](C)O[C@H]5[C@H](O)[C@H]3O)[C@H]3COC(=O)[C@H]23)OCO4)cc(OC)c1O, which Activity [13] is on record?
A: Active
